In ChEMBL document CHEMBL3098105, “7,7'-Diazaindirubin--a small molecule inhibitor of casein kinase 2 in vitro and in cells” (Bioorg Med Chem, 2014):
The source made the active and inactive calls. The calls are words filed in the database; no cut-off is given here.

What was measured:
[1] = target: Mitogen-activated protein kinase 8 (Homo sapiens) (UniProt P45983); assay: Inhibition of human JNK1alpha1 assessed as residual activity at 1 uM relative to control
[2] = target: Casein kinase II (Homo sapiens) (UniProt P67870+P68400+P19784); assay: Inhibition of CK2 in human MCF7 cells assessed as reduction of Akt phosphorylation at S473 at 0.25 to 8 uM after 2 hrs by Western blot analysis; type: cell-based
How it was run: (§1)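 Cells were lysed in urea lysis buffer (6 M urea, NaF, Na3VO4, protease inhibitors). 20–40 µg protein was run on 10% SDS-PAGE and detected by ECL. Primary antibodies (pAkt S473, PARP, β-actin loading control) were used at 1:1000 overnight at 4 °C. DMSO was the vehicle control. For the pAkt blots, cells were treated for 2 h with Ly294002 as positive control.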

[3] = target: Insulin-like growth factor 1 receptor (Homo sapiens) (UniProt P08069); assay: Inhibition of IGF1-R (unknown origin) assessed as residual activity at 1 uM relative to control
[4] = test system: MCF7; assay: Cell cycle arrest in human MCF7 cells assessed as accumulation at G2/M phase at 0.25 uM after 24 hrs using propidium iodide staining by FACS analysis (reference value: 22.13%); type: functional
[5] = target: Receptor-type tyrosine-protein kinase FLT3 (Homo sapiens) (UniProt P36888); assay: Inhibition of FLT3 (unknown origin) assessed as residual activity at 1 uM relative to control
[6] = target: Vascular endothelial growth factor receptor 1 (Homo sapiens) (UniProt P17948); assay: Inhibition of human Flt1 assessed as residual activity at 1 uM relative to control
[7] = target: Serine/threonine-protein kinase MRCK beta (Homo sapiens) (UniProt Q9Y5S2); assay: Inhibition of human MRCKbeta assessed as residual activity at 1 uM relative to control
[8] = test system: MCF7; assay: Induction of apoptosis in human MCF7 cells assessed as PARP cleavage at 1 uM after 24 hrs by Western blot analysis; type: functional, cell-based; how it was run: as §1
[9] = target: MAP kinase-activated protein kinase 3 (Homo sapiens) (UniProt Q16644); assay: Inhibition of human MAPKAP-K3 assessed as residual activity at 1 uM relative to control
[10] = Antiproliferative activity against human UACC257 cells after 3 days by sulforhodamine B assay; type: functional; settings: UACC-257, 72 h
[11] = target: Tyrosine-protein kinase Fgr (Homo sapiens) (UniProt P09769); assay: Inhibition of human Fgr assessed as residual activity at 1 uM relative to control
[12] = test system: MCF7; assay: Cell cycle arrest in human MCF7 cells assessed as accumulation at sub-G1 phase at 0.25 uM after 24 hrs using propidium iodide staining by FACS analysis (reference value: 0.17%); type: functional
[13] = target: Serine/threonine-protein kinase pim-2 (Homo sapiens) (UniProt Q9P1W9); assay: Inhibition of human Pim-2 assessed as residual activity at 1 uM relative to control
[14] = target: Tyrosine-protein kinase JAK3 (Homo sapiens) (UniProt P52333); assay: Inhibition of human JAK3 assessed as residual activity at 1 uM relative to control
[15] = target: Testis-specific serine/threonine-protein kinase 2 (Homo sapiens) (UniProt Q96PF2); assay: Inhibition of human TSSK2 assessed as residual activity at 1 uM relative to control
[16] = target: Myotonin-protein kinase (Homo sapiens) (UniProt Q09013); assay: Inhibition of human DMPK assessed as residual activity at 1 uM relative to control
[17] = target: Aurora kinase B (Homo sapiens) (UniProt Q96GD4); assay: Inhibition of Aurora-B (unknown origin) assessed as residual activity at 1 uM relative to control
[18] = test system: PC-3; assay: Antiproliferative activity against human PC3 cells after 3 days by sulforhodamine B assay; type: functional; settings: PC-3, 72 h
How it was run: (§2)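 Tested in the NCI 60 cell line panel. GI50 is the concentration giving 50% inhibition of cell growth, and values are the mean of two series of tests.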

[19] = target: Casein kinase I isoform gamma-1 (Homo sapiens) (UniProt Q9HCP0); assay: Inhibition of human CK1gamma1 assessed as residual activity at 1 uM relative to control
[20] = target: Focal adhesion kinase 1 (Homo sapiens) (UniProt Q05397); assay: Inhibition of FAK fl (unknown origin) assessed as residual activity at 10 uM relative to control
[21] = target: Serine/threonine-protein kinase tousled-like 2 (Homo sapiens) (UniProt Q86UE8); assay: Inhibition of human TLK2 assessed as residual activity at 1 uM relative to control
[22] = target: Dual specificity mitogen-activated protein kinase kinase 4 (Mus musculus) (UniProt P47809); assay: Inhibition of mouse MKK4 assessed as residual activity at 1 uM relative to control
[23] = target: Protein kinase C alpha type (Homo sapiens) (UniProt P17252); assay: Inhibition of human PKCalpha assessed as residual activity at 1 uM relative to control
[24] = test system: MCF7; assay: Cell cycle arrest in human MCF7 cells assessed as accumulation at S phase at 1 uM after 24 hrs using propidium iodide staining by FACS analysis (reference value: 18.59%); type: functional
[25] = Antiproliferative activity against human Hs 578T cells after 3 days by sulforhodamine B assay; type: functional; settings: 72 h; how it was run: as §2
[26] = test system: HCT-15; assay: Antiproliferative activity against human HCT15 cells after 3 days by sulforhodamine B assay; type: functional; settings: HCT-15, 72 h; how it was run: as §2
[27] = test system: KM12; assay: Antiproliferative activity against human KM12 cells after 3 days by sulforhodamine B assay; type: functional; settings: KM12, 72 h; how it was run: as §2
[28] = target: Serine/threonine-protein kinase Nek2 (Homo sapiens) (UniProt P51955); assay: Inhibition of human NEK2 assessed as residual activity at 1 uM relative to control
[29] = target: T1, Aurora kinase A (Homo sapiens) (UniProt O14965); assay: Inhibition of Aurora-A (unknown origin) assessed as residual activity at 10 uM relative to control
T1 sequence (whole entry): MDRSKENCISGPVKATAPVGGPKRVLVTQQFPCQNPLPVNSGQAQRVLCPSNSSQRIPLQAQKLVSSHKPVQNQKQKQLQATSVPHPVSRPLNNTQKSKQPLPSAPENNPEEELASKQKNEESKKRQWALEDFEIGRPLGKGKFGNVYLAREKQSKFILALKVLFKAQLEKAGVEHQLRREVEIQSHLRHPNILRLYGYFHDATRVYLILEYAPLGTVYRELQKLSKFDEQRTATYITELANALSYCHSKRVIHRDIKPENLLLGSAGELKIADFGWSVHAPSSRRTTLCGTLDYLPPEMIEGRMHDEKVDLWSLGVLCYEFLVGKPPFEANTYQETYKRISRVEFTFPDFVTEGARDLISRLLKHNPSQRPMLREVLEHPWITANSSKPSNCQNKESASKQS

[30] = target: Serine/threonine-protein kinase BRSK2 (Homo sapiens) (UniProt Q8IWQ3); assay: Inhibition of human BrSK2 assessed as residual activity at 1 uM relative to control
[31] = target: SRSF protein kinase 3 (Homo sapiens) (UniProt Q9UPE1); assay: Inhibition of human MSSK1 assessed as residual activity at 1 uM relative to control

Focal adhesion kinase 1 (Homo sapiens), sequence (Q05397 2-1052 limits assumed): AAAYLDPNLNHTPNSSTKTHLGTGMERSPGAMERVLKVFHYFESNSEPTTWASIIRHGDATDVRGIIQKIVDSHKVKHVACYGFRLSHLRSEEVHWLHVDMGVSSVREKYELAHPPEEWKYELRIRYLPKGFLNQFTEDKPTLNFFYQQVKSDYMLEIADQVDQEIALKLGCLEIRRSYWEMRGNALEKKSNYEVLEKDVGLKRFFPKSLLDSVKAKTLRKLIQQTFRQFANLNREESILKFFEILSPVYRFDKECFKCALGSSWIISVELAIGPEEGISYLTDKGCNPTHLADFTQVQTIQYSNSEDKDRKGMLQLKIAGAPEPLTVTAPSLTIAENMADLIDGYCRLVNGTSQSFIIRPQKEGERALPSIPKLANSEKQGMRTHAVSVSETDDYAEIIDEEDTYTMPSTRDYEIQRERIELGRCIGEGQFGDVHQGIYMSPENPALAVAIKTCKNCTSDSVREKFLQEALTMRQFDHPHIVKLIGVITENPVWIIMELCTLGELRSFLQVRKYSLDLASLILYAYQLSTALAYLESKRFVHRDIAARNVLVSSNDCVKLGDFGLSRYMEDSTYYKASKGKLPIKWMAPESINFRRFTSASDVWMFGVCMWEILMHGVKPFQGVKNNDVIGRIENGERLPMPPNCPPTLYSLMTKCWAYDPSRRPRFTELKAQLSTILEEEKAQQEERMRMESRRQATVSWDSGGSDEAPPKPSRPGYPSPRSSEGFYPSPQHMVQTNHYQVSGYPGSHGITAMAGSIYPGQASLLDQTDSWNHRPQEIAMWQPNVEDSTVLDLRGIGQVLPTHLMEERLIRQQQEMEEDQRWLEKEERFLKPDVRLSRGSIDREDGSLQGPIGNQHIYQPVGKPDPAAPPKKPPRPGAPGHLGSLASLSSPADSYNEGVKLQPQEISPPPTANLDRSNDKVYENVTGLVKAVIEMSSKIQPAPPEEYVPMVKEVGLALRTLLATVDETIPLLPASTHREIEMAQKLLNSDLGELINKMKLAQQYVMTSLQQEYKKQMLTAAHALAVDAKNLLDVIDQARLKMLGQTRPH
Serine/threonine-protein kinase BRSK2 (Homo sapiens), sequence (Q8IWQ3 whole entry): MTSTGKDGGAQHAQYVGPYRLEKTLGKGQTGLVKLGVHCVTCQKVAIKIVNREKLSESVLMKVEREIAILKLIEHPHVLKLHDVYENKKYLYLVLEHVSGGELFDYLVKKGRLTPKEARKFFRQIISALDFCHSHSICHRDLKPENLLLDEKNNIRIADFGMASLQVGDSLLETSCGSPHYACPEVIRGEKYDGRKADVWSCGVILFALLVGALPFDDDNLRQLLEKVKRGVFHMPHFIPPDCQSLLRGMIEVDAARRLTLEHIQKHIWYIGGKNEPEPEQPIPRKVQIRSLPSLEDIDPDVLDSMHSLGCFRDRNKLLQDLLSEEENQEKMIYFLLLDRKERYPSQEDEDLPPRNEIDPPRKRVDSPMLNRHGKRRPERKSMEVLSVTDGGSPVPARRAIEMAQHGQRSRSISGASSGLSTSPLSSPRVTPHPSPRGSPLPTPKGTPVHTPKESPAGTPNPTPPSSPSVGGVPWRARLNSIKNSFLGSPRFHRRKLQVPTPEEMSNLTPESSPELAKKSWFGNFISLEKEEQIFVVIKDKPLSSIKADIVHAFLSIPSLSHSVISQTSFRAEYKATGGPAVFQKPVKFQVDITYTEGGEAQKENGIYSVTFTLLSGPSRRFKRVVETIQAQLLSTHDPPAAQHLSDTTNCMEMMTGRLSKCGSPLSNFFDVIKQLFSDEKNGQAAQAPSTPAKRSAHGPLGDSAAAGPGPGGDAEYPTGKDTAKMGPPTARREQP
Tyrosine-protein kinase JAK3 (Homo sapiens), sequence (P52333 whole entry): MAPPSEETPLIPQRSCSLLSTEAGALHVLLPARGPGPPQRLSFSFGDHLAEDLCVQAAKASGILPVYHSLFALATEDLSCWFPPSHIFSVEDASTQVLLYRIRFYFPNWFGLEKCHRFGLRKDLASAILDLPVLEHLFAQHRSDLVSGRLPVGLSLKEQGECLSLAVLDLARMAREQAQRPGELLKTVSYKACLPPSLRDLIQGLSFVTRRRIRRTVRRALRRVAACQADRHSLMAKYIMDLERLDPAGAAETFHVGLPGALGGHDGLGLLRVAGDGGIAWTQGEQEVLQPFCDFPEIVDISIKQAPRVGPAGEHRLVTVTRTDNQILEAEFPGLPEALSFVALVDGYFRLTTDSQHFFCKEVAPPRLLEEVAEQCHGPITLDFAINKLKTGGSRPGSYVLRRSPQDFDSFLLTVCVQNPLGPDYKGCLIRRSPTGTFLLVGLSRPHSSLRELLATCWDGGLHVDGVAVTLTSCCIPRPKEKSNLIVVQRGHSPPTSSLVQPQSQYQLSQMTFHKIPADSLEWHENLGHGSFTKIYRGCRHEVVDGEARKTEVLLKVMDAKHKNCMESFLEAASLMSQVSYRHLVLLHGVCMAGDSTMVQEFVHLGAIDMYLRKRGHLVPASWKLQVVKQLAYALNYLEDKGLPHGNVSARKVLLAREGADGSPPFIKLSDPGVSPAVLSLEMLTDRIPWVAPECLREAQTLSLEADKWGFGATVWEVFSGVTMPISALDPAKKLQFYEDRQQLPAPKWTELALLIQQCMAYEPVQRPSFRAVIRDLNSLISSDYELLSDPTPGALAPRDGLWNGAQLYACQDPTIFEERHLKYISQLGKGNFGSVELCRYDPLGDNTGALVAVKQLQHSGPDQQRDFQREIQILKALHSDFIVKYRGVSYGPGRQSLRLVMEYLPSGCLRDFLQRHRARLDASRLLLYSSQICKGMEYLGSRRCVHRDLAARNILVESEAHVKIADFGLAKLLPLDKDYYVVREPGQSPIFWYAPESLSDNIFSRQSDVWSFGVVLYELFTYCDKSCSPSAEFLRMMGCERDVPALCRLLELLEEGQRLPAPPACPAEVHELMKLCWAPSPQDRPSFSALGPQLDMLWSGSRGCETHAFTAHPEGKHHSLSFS
Vascular endothelial growth factor receptor 1 (Homo sapiens), sequence (P17948 whole entry): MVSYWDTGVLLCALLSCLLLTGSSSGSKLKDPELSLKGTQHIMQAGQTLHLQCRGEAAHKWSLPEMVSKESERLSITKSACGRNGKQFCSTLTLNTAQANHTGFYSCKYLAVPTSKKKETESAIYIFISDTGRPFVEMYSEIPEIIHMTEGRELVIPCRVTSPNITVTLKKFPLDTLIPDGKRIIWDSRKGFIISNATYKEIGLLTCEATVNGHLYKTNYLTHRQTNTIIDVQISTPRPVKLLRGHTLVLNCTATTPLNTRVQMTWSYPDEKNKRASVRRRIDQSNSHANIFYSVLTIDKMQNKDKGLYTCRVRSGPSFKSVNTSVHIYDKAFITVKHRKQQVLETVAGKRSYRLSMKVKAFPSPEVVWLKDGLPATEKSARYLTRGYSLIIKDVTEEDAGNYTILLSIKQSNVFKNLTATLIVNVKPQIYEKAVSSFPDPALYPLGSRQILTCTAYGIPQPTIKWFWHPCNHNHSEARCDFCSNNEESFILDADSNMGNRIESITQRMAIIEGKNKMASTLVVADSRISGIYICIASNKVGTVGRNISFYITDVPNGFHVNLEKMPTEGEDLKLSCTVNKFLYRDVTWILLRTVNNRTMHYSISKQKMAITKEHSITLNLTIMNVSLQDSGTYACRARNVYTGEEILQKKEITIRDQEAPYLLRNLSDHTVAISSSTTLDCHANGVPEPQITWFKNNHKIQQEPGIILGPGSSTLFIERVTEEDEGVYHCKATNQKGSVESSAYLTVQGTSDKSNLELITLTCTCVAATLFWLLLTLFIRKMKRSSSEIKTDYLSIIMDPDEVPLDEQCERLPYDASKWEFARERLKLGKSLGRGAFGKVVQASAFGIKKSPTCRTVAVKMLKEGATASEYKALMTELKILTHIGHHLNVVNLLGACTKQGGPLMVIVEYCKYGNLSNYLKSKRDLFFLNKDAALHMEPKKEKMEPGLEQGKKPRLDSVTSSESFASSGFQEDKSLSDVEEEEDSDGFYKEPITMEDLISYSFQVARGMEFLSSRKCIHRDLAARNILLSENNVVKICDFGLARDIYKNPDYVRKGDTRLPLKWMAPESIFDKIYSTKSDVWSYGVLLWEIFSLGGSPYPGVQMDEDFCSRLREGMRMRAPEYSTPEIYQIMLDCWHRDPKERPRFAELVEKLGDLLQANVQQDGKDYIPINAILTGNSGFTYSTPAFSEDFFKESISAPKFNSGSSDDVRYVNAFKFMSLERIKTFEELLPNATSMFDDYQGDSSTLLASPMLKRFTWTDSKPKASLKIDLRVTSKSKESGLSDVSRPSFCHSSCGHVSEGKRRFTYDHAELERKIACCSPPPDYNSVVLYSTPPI

For `O=C1Nc2ncccc2/C1=C1/Nc2ncccc2C1=O`, the Activity [1] was 97%, the inhibition [2] was “Active” and the Activity [3] was 94%. The Activity [4] was 21.66%, the Activity [5] was 79% and the Activity [6] was 96%. The Activity [7] was 102%, the Activity [8] was “Active” and the Activity [9] was 98%. The GI50 [10] was 214 nM, the Activity [11] was 114% and the Activity [12] was 0.17%. The Activity [13] was 142%, the Activity [14] was 85% and the Activity [15] was 66%. The Activity [16] was 95%, the Activity [17] was 108% and the GI50 [18] was 2020 nM. For the same compound, the Activity [19] was 104%, the Activity [20] was 63% and the Activity [21] was 103%. The Activity [22] was 110%, the Activity [23] was 88% and the Activity [24] was 12.87%. For the same compound, the GI50 [25] was 1670 nM, the GI50 [26] was 575 nM and the GI50 [27] was 387 nM. For the same compound, the Activity [28] was 101%, the Activity [29] was 61% and the Activity [30] was 108%. It also gave an Activity [31] of 73%.
